Measured values reported in ChEMBL document CHEMBL1135487, “Structure-activity relationship for enhancement of paracellular permeability across Caco-2 cell monolayers by 3-alkylamido-2-alkoxypropylphosphocholines” (J Med Chem, 2002).

Experiments:
Caco-2 [1] = experiment: Increase in the mannitol flux by 10-fold (EC10x) of the control value; type: functional, Homo sapiens
Procedure, shortened: (§1)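 Caco-2 monolayers on filters, TEER 600–800 Ω·cm². Enhancer at 0.01–5.0 mM in HBSS applied apically for 20 min, then washed out. Apical side then given 0.1 mM [3H]mannitol, 37 °C, sink conditions. Basolateral samples taken at 20, 40, 60 and 90 min and counted by liquid scintillation. EC10x = concentration raising mannitol permeability 10-fold over control; triplicate.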

Caco-2 [2] = experiment: Decrease in the trans-epithelial electrical resistance(TEER) in Caco-2 cell monolayers; type: functional, cell-based; details: Homo sapiens
Procedure, shortened: (§2)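 Caco-2 cells (passage 45–55) grown on 1.0 cm² polycarbonate filters for 20–22 days and equilibrated 1 h in HBSS (25 mM HEPES, 25 mM glucose, pH 7.4) at 37 °C; monolayers with TEER 600–800 Ω·cm² used. Compound applied apically in HBSS at various concentrations for 20 min at room temperature. TEER read by voltohmmeter, blank filter subtracted. EC50 = concentration cutting TEER 50% versus untreated; triplicate, mean ± SD.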

[3] = Concentration to decrease mitochondrial dehydrogenase vs concentration to decrease TEER (IC50/EC50); type: functional
Procedure, shortened: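 Ratio of two values measured on Caco-2 cells (passage 45–55). IC50: cells grown 96 h, exposed 20 min to phospholipid in HBSS, MTT added for 120 min more, SDS/HCl-isobutanol stop, absorbance 590 nm. EC50: 20–22-day monolayers (TEER 600–800 Ω·cm²), 20 min apical exposure in HBSS at room temperature, 50% TEER fall vs untreated. Triplicates.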

Caco-2 [4] = experiment: Critical Micelle Concentration (CMC) determined by fluorescence assay using DPH as a probe; type: functional, Homo sapiens
Procedure, shortened: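 Aqueous phosphocholine solutions over a concentration range received DPH (1 µL of 10 mM stock in THF per 2 mL). They were held 30 min in the dark at room temperature, then fluorescence was read (ex 365, em 460 nm). CMC was taken as the intersection of linear fits below and above the intensity inflection; mean of triplicates.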

Caco-2 [5] = experiment: Concentration to increase the mannitol flux by 10-fold (EC10x) of the control value; type: functional, Homo sapiens; procedure, shortened: as §1
Caco-2 [6] = experiment: Concentration to decrease the transepithelial electrical resistance (TEER) in Caco-2 cell monolayers; type: functional, cell-based; details: Homo sapiens; procedure, shortened: as §2

Row | SMILES | EC50 (Caco-2 [2]) [µM] | Potency index [3] | EC50 (Caco-2 [6]) [µM] | EC10x (Caco-2 [1]) [µM] | CMC (Caco-2 [4]) [µM] | EC10x (Caco-2 [5]) [µM]
1 | CCCCCCCCCC(=O)NCC(COP(=O)([O-])OCC[N+](C)(C)C)OCCCCCCCC (centres undefined) |  | 1.27 | 300 |  | 55.3 | 1210
2 | CCCCCCCCCCCCCC(=O)NCC(COP(=O)([O-])OCC[N+](C)(C)C)OCC (centres undefined) | 80 | 2 |  | 890 | 148 | 
3 | CCCCCCCCCC(=O)NCC(COP(=O)([O-])OCC[N+](C)(C)C)OCCCC (centres undefined) | 3190 | 1.24 |  | >5000 | 1170 | 
4 | CCCCCCCCCC(=O)NCC(COP(=O)([O-])OCC[N+](C)(C)C)OCCCCCC (centres undefined) | 420 | 2.38 |  | 730 |  | 
5 | CCCCCCCC(=O)NCC(COP(=O)([O-])OCC[N+](C)(C)C)OCCCC (centres undefined) | > 5000 |  |  | >5000 |  | 
6 | CCCCCCCCCCCCCCCCOC(CNC(C)=O)COP(=O)([O-])OCC[N+](C)(C)C (centres undefined) | 70 | 1.43 |  | 350 |  | 
7 | CCCCCCCC(=O)NCC(COP(=O)([O-])OCC[N+](C)(C)C)OCCCCCC (centres undefined) | > 5000 |  |  | >5000 |  | 
8 | CCCCCCCCCCCCOC(CNC(C)=O)COP(=O)([O-])OCC[N+](C)(C)C (centres undefined) | 780 | 1.72 |  | 4270 |  | 
9 | CCCCOC(CNC(=O)CCC)COP(=O)([O-])OCC[N+](C)(C)C (centres undefined) | > 5000 |  |  | >5000 |  | 
10 | CCCCCCCCCCCCCCCCCCOC(CNC(C)=O)COP(=O)([O-])OCC[N+](C)(C)C (centres undefined) | 90 | 1.11 |  | 340 |  | 

The next lines start with results.

Row | EC50 (Caco-2 [2]) [µM] | Potency index [3] | EC50 (Caco-2 [6]) [µM] | SMILES | EC10x (Caco-2 [1]) [µM] | CMC (Caco-2 [4]) [µM] | EC10x (Caco-2 [5]) [µM]
11 | > 2000 |  |  | CCCCCCCCCCCCCCCC(=O)NCC(COP(=O)([O-])OCC[N+](C)(C)C)OCCCCCCCCCC (centres undefined) | >2000 |  | 
12 | 1040 | 1.92 |  | CCCCCCCCCCCCOC(CNC(=O)CCCCCCCCC)COP(=O)([O-])OCC[N+](C)(C)C (centres undefined) | >3000 |  | 
13 | > 2000 |  |  | CCCCCCCCCCCCCCOC(CNC(=O)CCCCCCCCC)COP(=O)([O-])OCC[N+](C)(C)C (centres undefined) | >2000 |  | 
14 | 300 | 0.93 |  | CCCCCCCCCCCCCCCCOC(CNC(=O)CCCCC)COP(=O)([O-])OCC[N+](C)(C)C (centres undefined) | 1350 |  | 
15 | 90 | 1.11 |  | CCCCCCCCCCCCCCCC(=O)NCC(COP(=O)([O-])OCC[N+](C)(C)C)OCCCC (centres undefined) | 480 |  | 
16 | > 5000 |  |  | CCCCCCCCCCCCCCCCCC(=O)NCC(COP(=O)([O-])OCC[N+](C)(C)C)OCCCCCCCC (centres undefined) | >5000 |  | 
17 | > 500 |  |  | CCCCCCCCCCCCCCCCOC(CNC(=O)CCCCCCCCCCC)COP(=O)([O-])OCC[N+](C)(C)C (centres undefined) | >500 |  | 
18 | > 2000 |  |  | CCCCCCCCCCCCCCCCOC(CNC(=O)CCCCCCCCC)COP(=O)([O-])OCC[N+](C)(C)C (centres undefined) | >2000 |  | 
19 | > 5000 |  |  | CCCCCCCCCCCCCCCC(=O)NCC(COP(=O)([O-])OCC[N+](C)(C)C)OCCCCCCCC (centres undefined) | >5000 |  | 
20 | 190 | 0.84 |  | CCCCCCCCCCCC(=O)NCC(COP(=O)([O-])OCC[N+](C)(C)C)OCCCCCC (centres undefined) | 1010 |  | 
21 | > 1000 |  |  | CCCCCCCCCCCCCCCC(=O)NCC(COP(=O)([O-])OCC[N+](C)(C)C)OCCCCCCCCCCCC (centres undefined) | >1000 |  | 
22 | 520 | 0.6 |  | CCCCCCCCCCCCCCCC(=O)NCC(COP(=O)([O-])OCC[N+](C)(C)C)OCCCCCC (centres undefined) | 1610 |  | 
